Tested on: MV4-11
Assay: Cytotoxicity against human MV4-11 cells incubated for 72 hrs by MTT assay
Format: functional, cell-based
Conditions: MV4-11, 72 h
Method in brief: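 Leukemia cells were grown with 10% FBS at 37 °C in 5% CO₂; MV4-11 was kept in IMDM. Cells were seeded at 1–4 × 10⁴ per well, and an equal volume of medium containing increasing inhibitor concentrations was added. MTT was added for 2–4 h, formazan was dissolved in DMSO, and OD was read at 570 nm to derive IC50.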

| Compound | IC50 [nM] |
| --- | --- |
| CC(C)(C)c1cc(NC(=O)Nc2ccc(-c3cn4cc(I)ccc4n3)cc2)no1 | 98.5 |
| CC(C)(C)c1cc(NC(=O)Nc2ccc(-c3cn4cccc(C(F)(F)F)c4n3)cc2)no1 | > 900 |
| CC(C)(C)c1cc(NC(=O)Nc2ccc(-c3cn4cccnc4n3)cc2)no1 | 171 |
| CC(C)(C)c1cc(NC(=O)Nc2ccc(-c3cn4c(n3)sc3cc(OCCN5CCOCC5)ccc34)cc2)no1 [QUIZARTINIB] | 0.68 |
| CC(C)(C)c1cc(NC(=O)Nc2ccc(-c3cn4cccc(F)c4n3)cc2)no1 | 12.2 |
| CC(C)(C)c1cc(NC(=O)Nc2ccc(-c3cn4cc(C5CC5)ccc4n3)cc2)no1 | 15.8 |
| C#Cc1ccc2nc(-c3ccc(NC(=O)Nc4cc(C(C)(C)C)on4)cc3)cn2c1 | 8.62 |
| CC(=O)Oc1ccn2cc(-c3ccc(NC(=O)Nc4cc(C(C)(C)C)on4)cc3)nc2c1 | 29.4 |
| Cc1ccc2nc(-c3ccc(NC(=O)Nc4cc(C(C)(C)C)on4)cc3)cn2c1 | 4.08 |
| CC(C)(C)c1cc(NC(=O)Nc2ccc(-c3cn4ccc(Br)cc4n3)cc2)no1 | 9.59 |
| Cc1cccc2nc(-c3ccc(NC(=O)Nc4cc(C(C)(C)C)on4)cc3)cn12 | 20.2 |
| CC(C)(C)c1cc(NC(=O)Nc2ccc(-c3cc4ccccc4o3)cc2)no1 | 195 |
| CC(C)(C)c1cc(NC(=O)Nc2ccc(-c3cn4cc(Cl)ccc4n3)cc2)no1 | 24.8 |
| CC(C)(C)c1cc(NC(=O)Nc2ccc(-c3cn4c(Cl)cccc4n3)cc2)no1 | 56.1 |
| CC(C)(C)c1cc(NC(=O)Nc2ccc(-c3cn4ccc(Cl)cc4n3)cc2)no1 | 5.91 |
